Bioassay records (PubChem)
CHO-K1 Ca ag: counter-screen for M1 agonists: effect in parental CHO-K1 cells; Fluo-8 calcium fluorescence; scaled to maximal ATP response, vehicle zero; activation, % at 3 µM; hit rate 0.48% among 360,000; in the data active = activation above about 15%;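 note: untransfected CHO-K1 host cells lacking M1 receptor as counterscreen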
OX1R antag-1: OX1R (HCRTR1) antagonists, primary screen, fluorescence, CHO/OX1R cells, Fluo-8 calcium, orexin A. hit rate 0.43% among 330,000. Fluo-8 calcium fluorescence. inhibition, % at 5 µM. Orexin/Hypocretin receptor type 1 (Homo sapiens), O43613;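 active = inhibition above its plate's threshold, mean inhibition of all tested compounds on the plate plus 3 SD, cut at about 37% in these data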;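 note: 0% = orexin A challenge wells and 100% = SB-334867-A antagonist wells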
Target sequence (O43613 whole entry, looked up): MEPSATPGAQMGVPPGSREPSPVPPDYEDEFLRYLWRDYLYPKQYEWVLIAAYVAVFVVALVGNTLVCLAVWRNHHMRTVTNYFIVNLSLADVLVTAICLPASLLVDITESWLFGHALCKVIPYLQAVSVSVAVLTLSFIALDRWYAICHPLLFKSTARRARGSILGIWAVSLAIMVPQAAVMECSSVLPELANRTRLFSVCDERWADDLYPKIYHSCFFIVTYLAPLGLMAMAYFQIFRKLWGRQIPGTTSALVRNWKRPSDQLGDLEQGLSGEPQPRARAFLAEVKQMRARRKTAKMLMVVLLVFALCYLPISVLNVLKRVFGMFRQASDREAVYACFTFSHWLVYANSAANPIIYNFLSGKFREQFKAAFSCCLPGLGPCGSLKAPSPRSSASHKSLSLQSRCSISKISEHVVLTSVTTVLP
OX1R antag-2: antagonists of human orexin 1 receptor (OX1R) | Orexin/Hypocretin receptor type 1 (Homo sapiens), O43613 | OX1R-expressing cells, FRET antagonist read-out | inhibition, % at 6.6 µM | hit rate 1.8% among 330,000 | AID 485270, 2010; in the data active = inhibition mostly above about 38%, no sharp cut-off; inactive = mostly below about 40%;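 note: 0% = agonist challenge alone and 100% = reference antagonist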
CHO parental Ca: ATP-evoked calcium signal inhibitors, parental CHO, primary screen, counter-screen for OX1R antagonist project, cell-based, fluorescence, Fluo-8 calcium dye | parental CHO-K1, ATP-induced calcium, Fluo-8 fluorescence | inhibition, % at 5.6 µM | hit rate 0.63% among 330,000;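 active = inhibition above that plate's mean sample inhibition plus 3 SD, cut at about 26% in these data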;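 note: 0% = ATP-challenged DMSO wells and 100% = DMSO wells without ATP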
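Test system: parental CHO cells; detection: calcium-sensitive Fluo-8 fluorescence; evaluation: percent inhibition of calcium signal; also added: ATP as calcium-mobilizing challenge; repeats: one well per compound; control set: ATP-challenged DMSO wells low, unchallenged DMSO wells high; compound: single nominal dose of 5.6 µM per compound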
CHO-K1 Ca antag: nonselective inhibitor or artifact in parental CHO-K1 cells | AID 602250 | ATP-induced calcium, Fluo-8 fluorescence | inhibition, % at 3 µM | hit rate 0.6% among 360,000;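 active = inhibition above a per-plate cutoff, the plate's mean sample inhibition plus 3 SD, cut at about 24% in these data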;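 note: 0% = DMSO plus EC80 ATP and 100% = DMSO alone without ATP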
M1 PAM parental: nonselective calcium activators in parental CHO-K1 cells, primary screen, counter-screen for M1 PAM project, cell-based, Fluo-8 calcium fluorescence, full deck, 1536-well; ATP EC20; 0% at ATP EC20, 100% at ATP max; activation, % at 3 µM; hit rate 0.02% among 360,000; AID 602247, 2012;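 active = activation above the run cutoff, the mean activation of all test compounds plus 3 SD, cut at about 40% in these data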;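 note: peak over basal fluorescence ratio in a 140 s read after ATP addition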
OX1R HTRF conf: OX1R (HCRTR1) antagonists, confirmation, cell-based, HTRF; shares compounds with OX1R antag-2; AID 492964, 2010; hit rate 49% among 1,800; inhibition, % at 6.6 µM; OX1R-expressing cells, HTRF antagonist assay; in the data active = inhibition above about 55%;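 note: CHO cells expressing OX1R stimulated with orexin A at about EC80; 0% = agonist challenge alone and 100% = reference antagonist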
CHO-K1 HTRF: signal inhibition in parental CHO-K1 cells, counter-screen for OX1R antagonist project, cell-based, HTRF | hit rate 48% among 1,800 | inhibition, % at 6.6 µM | shares compounds with OX1R antag-2 | AID 493232, 2011 | HTRF counterscreen; in the data active = inhibition above about 17%;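 note: 0% = agonist challenge with vehicle and 100% = vehicle alone without agonist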
The depositor's hits bear a star; . = no result shown. This is a sample that favours compounds with a hit; in the whole collection about 2.9% have one here.

SMILES | CHO-K1 Ca ag | OX1R antag-1 | OX1R antag-2 | CHO parental Ca | CHO-K1 Ca antag | M1 PAM parental | OX1R HTRF conf | CHO-K1 HTRF
O=[N+]([O-])c1cc(-c2nc(-c3ccncc3)no2)cc([N+](=O)[O-])c1 | 0 | -31 | 78* | 0 | 3 | 13 | 72* | 63*
O=C(NC(c1ccc(Cl)cc1)c1ccsc1)C1CCN(Cc2cccc(Cl)c2)CC1 (stereo not drawn) | 3 | . | . | . | -7 | 14 | . | .
CC(=O)NCc1ccc(-c2nc3ccccc3s2)cc1 | 1 | -14 | 16 | -21 | -19 | 10 | . | .
Cn1c2ccc(F)cc2c2nc3ccccc3nc21 | 1 | 17 | 87* | -12 | -5 | 18 | 91* | -4
COc1cc(/C=C/c2nc3ccccc3c(=O)[nH]2)cc(OC)c1OC | 1 | -16 | 7 | -15 | -16 | -6 | . | .
O=C(NC1CC2CCCC(C1)N2Cc1ccccc1)c1ccc([N+](=O)[O-])cc1 (stereo not drawn) | 0 | . | . | . | 0 | 4 | . | .
Cc1cc(N2CCOCC2)nc2ccccc12 | 0 | -27 | 15 | -19 | -9 | 14 | . | .
COC(=O)Nc1nn(-c2ccc(OC)cc2)c(=O)c(C#N)c1C | 2 | -1 | 166* | -11 | -14 | 16 | 59* | 91*
CCN(CC)CCN(Cc1cc2ccc(C)c(C)c2[nH]c1=O)C(=S)NCc1ccco1 | 1 | -11 | 13 | -22 | -16 | 16 | . | .
CC(=O)OCCCNc1cc(Sc2nc3ccccc3s2)c2nonc2c1[N+](=O)[O-] | 0 | -1 | 30 | 7 | -21 | 18 | . | .
CCOC(=O)c1cc2c(=O)n3ccccc3nc2n(CC2CCCO2)c1=NC(=O)/C=C/c1ccccc1 (stereo not drawn) | 1 | -21 | 119* | -22 | -3 | 7 | 46 | 42*
CCOc1ccccc1OCCC(=O)N1CCN(S(=O)(=O)c2ccccc2[N+](=O)[O-])CC1 | 2 | -18 | 7 | -31 | -13 | 8 | . | .
COc1ccc(NC(=O)CCC(=O)N/N=C/c2ccc([N+](=O)[O-])s2)cc1 | 3 | -5 | 81* | -3 | 0 | 4 | 47 | 45*
OCCCCCN=c1cc(-c2ccccc2)oc2ccc(Cl)cc12 | 0 | -27 | 82* | -23 | -7 | -3 | 54 | 54*
COc1ccc2nc3sc(C(=O)N4CCN(C)CC4)cc3cc2c1 | 0 | 10 | 110* | -4 | -8 | 13 | 35 | 27*
COc1ccc(S(=O)(=O)Nc2c(O)ccc3ccccc23)cc1OC | 2 | 4 | 77* | -6 | -7 | -1 | 72* | 7
CC(C)(C)OC(=O)N/N=C\c1ccc([N+](=O)[O-])s1 | 1 | -12 | 88* | -3 | 1 | 14 | 38 | 44*
O=C(COc1ccc(C(=S)N2CCCC2)cc1)Nc1ccccc1C(F)(F)F | 0 | 19 | 83* | -14 | 16 | -31 | 72* | 16
C/C(=N\Nc1nnc2c3ccccc3n(C)c2n1)c1ccc(C)o1 | 2 | 0 | 93* | -13 | -9 | 16 | 96* | 17*
CC(=O)Nc1ccc2nc3ccccc3nc2c1 | 1 | -5 | 134* | -3 | -2 | 5 | 110* | 65*
O=C(/C=C/c1ccc([N+](=O)[O-])cc1)NCc1cccnc1 | 1 | -3 | 104* | 3 | -9 | 7 | 35 | 36*
O=C(/C=C1\NC2(CCCC2)Cc2ccccc21)C(=O)N/N=C/c1ccccc1O | 0 | -11 | 82* | -27 | 1 | 8 | 47 | 5
CCCC(=O)OCCNc1cc(SCCC(=O)OC)c2nonc2c1[N+](=O)[O-] | 1 | -10 | 120* | -20 | -7 | 17 | 64* | 79*
O=C(CSCCN1C(=O)c2ccccc2C1=O)Nc1ccc2ccccc2c1 | 2 | -3 | 81* | -22 | 0 | -2 | 51 | -2
CCCCC(=O)N(C)c1c(C)nc2ccc(C(=O)Nc3cccc(OC)c3)cn12 | 4 | . | . | . | 6 | -4 | . | .
SMILES | CHO-K1 Ca ag | OX1R antag-1 | OX1R antag-2 | CHO parental Ca | CHO-K1 Ca antag | M1 PAM parental | OX1R HTRF conf | CHO-K1 HTRF
COc1cc(OC)cc(C(=O)Nc2cccc3cccnc23)c1 | -1 | -3 | 81* | -12 | 3 | -3 | 75* | 6
Cc1ccc(C)c(N(C(=O)Cc2cccs2)C(C(=O)NC2CCCC2)c2ccc(C)o2)c1 (stereo not drawn) | 0 | -16 | 11 | -8 | 15 | -6 | . | .
Cc1ccc(C)c(NC(=O)c2cc([N+](=O)[O-])cc([N+](=O)[O-])c2)c1 | 5 | -17 | 80* | -8 | 5 | 3 | 38 | 41*
C#CCOCCOCCOCCNc1nc(N2CCN(C(=O)CCCCCCCCCCNC(=O)[C@@H](CCC(=O)O)n3cc(CCCCCN)nn3)CC2)nc(N2CCN(C(=O)CCCCCCCCCCNC(=O)[C@H](CCCCN)n3cc(C[C@@H](C)CC)nn3)CC2)n1 | 3 | -17 | -14 | -1 | -12 | 5 | . | .
CCOc1ccc(C(C)=O)cc1CN1C(=O)c2ccccc2S1(=O)=O | 3 | -13 | 20 | -15 | -18 | 10 | . | .
CCCN(CC(=O)Nc1ccccc1OC)C(=O)Cn1[nH]c(=O)c2ccccc2c1=O | 1 | -22 | 7 | -22 | -16 | 17 | . | .
Cc1ccc(/C(O)=C2/C(=O)C(=O)N(CCN3CCOCC3)C2c2ccccn2)cc1 (stereo not drawn) | 0 | -2 | 82* | 15 | -2 | 11 | 24 | 33*
O=C(NCCO)c1cccc2c1C(=O)c1ccccc1-2 | 0 | -17 | 121* | -12 | -8 | 17 | 58* | 53*
CCN(C(=O)COC(=O)/C=C/c1cnc2ccccc2n1)C1CCS(=O)(=O)C1 (stereo not drawn) | 3 | -11 | 82* | -5 | -3 | -16 | 39 | 46*
Cc1cc(C(=O)NCc2ccccc2Cl)c2ccccc2n1 | 4 | -10 | 66 | -19 | -7 | -9 | . | .
Cc1ccccc1NC(=O)CSc1nnc2ccc(-c3ccncc3)nn12 | 1 | -18 | 79* | -14 | -4 | 16 | 30 | 36*
COCCOC(=O)c1[nH]c2c(c1C)C(=O)CC(c1ccco1)C2 (stereo not drawn) | 1 | -4 | -1 | -7 | -3 | 21 | . | .
CN(C)S(=O)(=O)c1ccc(NC(=O)CCNC(=O)c2ccco2)cc1 | 0 | -7 | 15 | -6 | -5 | -16 | . | .
Cc1ccc(C)c(N2CCN(C(=O)CCS(=O)(=O)c3cccc4nonc34)CC2)c1 | 2 | 4 | 23 | -9 | 4 | 10 | . | .
Cn1nnnc1Sc1ccc(C(=O)O)cc1[N+](=O)[O-] | 1 | -9 | 90* | -5 | -18 | 10 | 37 | 54*
